What all share (type): cell-based
The subject of one series is A549. Nature of the series: Antiproliferative activity against human A549 cells after 72 hrs by SRB assay. The note with it: Homo sapiens, A549, 72 h. The essentials:
(§1)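 SRB assay. Cells at 3–5 × 10^3/well were exposed to a range of sample concentrations for 72 h. They were fixed in 50% TCA for 30 min, stained with 0.04% SRB for 30 min, and the dye was dissolved in 10 mM Tris base. Absorbance read at 515 nm. Medium was RPMI 1640 with 10% FBS at 37 °C, 5% CO2. KBvin cells were kept in 100 nM vincristine.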

In another series the test system is DU-145. Description: Antiproliferative activity against human DU145 cells after 72 hrs by SRB assay. The conditions noted are these: Homo sapiens, DU-145, 72 h. The essentials: as §1
Background: Sulforhodamine B stains cellular protein and so reports cell mass.

Another series deals with KB. Nature of the series: Antiproliferative activity against human KB cells after 72 hrs by SRB assay. The note with it: Homo sapiens, KB. The essentials: as §1
Series [1] is described as follows: Antiproliferative activity against human multidrug-resistant KBVIN cells after 72 hrs by SRB assay. The note with it: Homo sapiens, KBVIN. The essentials:
as §1

The subject of series [2] is NIH3T3. Nature of the series: Inhibition of human P-gp-mediated multidrug-resistance in mouse NIH3T3 MDR cells assessed as potentiation of in paclitaxel-induced cytotoxic activity at 10 uM after 72 hrs by SRB assay. The note with it: human P-gp expressed in mouse cells.
For series [3], the system named is KBVIN. Description: Inhibition of P-gp-mediated multidrug-resistance in human KBVIN cells assessed as fold decrease in paclitaxel IC50 for cytotoxic activity at 10 uM after 72 hrs by SRB assay relative to control. The essentials: (§2)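 KBvin cells were exposed to graded concentrations of anticancer drug (doxorubicin, paclitaxel or vincristine), alone or with 10 μM test compound, for 72 h. Growth was read by SRB assay. IC50 was found by log-linear interpolation. Reversal fold = IC50 (drug alone) / IC50 (drug + compound). Verapamil was the positive control. Each experiment was run at least three times.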

In series [4] the test system is NIH3T3. Nature of the series: Inhibition of human P-gp-mediated multidrug-resistance in mouse NIH3T3 MDR cells assessed as potentiation of in vincristine-induced cytotoxic activity at 10 uM after 72 hrs by SRB assay. The note with it: Mus musculus cells expressing human P-gp.
For series [5], the system named is KBVIN. Description: Inhibition of P-gp-mediated multidrug-resistance in human KBVIN cells assessed as fold decrease in vincristine IC50 for cytotoxic activity at 10 uM after 72 hrs by SRB assay relative to control. The essentials:
as §2

For series [6], the system named is KBVIN. Nature of the series: Inhibition of P-gp-mediated multidrug-resistance in human KBVIN cells assessed as fold decrease in doxorubicin IC50 for cytotoxic activity at 10 uM after 72 hrs by SRB assay relative to control. The essentials:
as §2

Series [7] concerns the target ATP-dependent translocase ABCB1 (Homo sapiens, UniProt P08183). Description: Inhibition of P-gp over expressed in human multidrug-resistant KBVIN cells assessed as intracellular accumulation of doxorubicin at 10uM after 3 hrs by fluorescence microplate reader analysis relative to control. The essentials:
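KBvin cells at 5 × 10^3/well were pretreated with compound for 1 h, then given doxorubicin (10 μM final) for 3 h. Cells were washed with ice-cold PBS and lysed in 1% SDS/PBS. Verapamil or CsA served as positive control.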

Activity calls are given as the source filed them. The calls are words filed in the database; no cut-off is given here. Some results are limits rather than exact numbers.

This is an account of results in ChEMBL document CHEMBL2086383, “Antitumor agents. 293. Nontoxic dimethyl-4,4'-dimethoxy-5,6,5',6'-dimethylenedioxybiphenyl-2,2'-dicarboxylate (DDB) analogues chemosensitize multidrug-resistant cancer cells to clinical anticancer drugs” (J Med Chem, 2012).

ATP-dependent translocase ABCB1, sequence (P08183 whole entry): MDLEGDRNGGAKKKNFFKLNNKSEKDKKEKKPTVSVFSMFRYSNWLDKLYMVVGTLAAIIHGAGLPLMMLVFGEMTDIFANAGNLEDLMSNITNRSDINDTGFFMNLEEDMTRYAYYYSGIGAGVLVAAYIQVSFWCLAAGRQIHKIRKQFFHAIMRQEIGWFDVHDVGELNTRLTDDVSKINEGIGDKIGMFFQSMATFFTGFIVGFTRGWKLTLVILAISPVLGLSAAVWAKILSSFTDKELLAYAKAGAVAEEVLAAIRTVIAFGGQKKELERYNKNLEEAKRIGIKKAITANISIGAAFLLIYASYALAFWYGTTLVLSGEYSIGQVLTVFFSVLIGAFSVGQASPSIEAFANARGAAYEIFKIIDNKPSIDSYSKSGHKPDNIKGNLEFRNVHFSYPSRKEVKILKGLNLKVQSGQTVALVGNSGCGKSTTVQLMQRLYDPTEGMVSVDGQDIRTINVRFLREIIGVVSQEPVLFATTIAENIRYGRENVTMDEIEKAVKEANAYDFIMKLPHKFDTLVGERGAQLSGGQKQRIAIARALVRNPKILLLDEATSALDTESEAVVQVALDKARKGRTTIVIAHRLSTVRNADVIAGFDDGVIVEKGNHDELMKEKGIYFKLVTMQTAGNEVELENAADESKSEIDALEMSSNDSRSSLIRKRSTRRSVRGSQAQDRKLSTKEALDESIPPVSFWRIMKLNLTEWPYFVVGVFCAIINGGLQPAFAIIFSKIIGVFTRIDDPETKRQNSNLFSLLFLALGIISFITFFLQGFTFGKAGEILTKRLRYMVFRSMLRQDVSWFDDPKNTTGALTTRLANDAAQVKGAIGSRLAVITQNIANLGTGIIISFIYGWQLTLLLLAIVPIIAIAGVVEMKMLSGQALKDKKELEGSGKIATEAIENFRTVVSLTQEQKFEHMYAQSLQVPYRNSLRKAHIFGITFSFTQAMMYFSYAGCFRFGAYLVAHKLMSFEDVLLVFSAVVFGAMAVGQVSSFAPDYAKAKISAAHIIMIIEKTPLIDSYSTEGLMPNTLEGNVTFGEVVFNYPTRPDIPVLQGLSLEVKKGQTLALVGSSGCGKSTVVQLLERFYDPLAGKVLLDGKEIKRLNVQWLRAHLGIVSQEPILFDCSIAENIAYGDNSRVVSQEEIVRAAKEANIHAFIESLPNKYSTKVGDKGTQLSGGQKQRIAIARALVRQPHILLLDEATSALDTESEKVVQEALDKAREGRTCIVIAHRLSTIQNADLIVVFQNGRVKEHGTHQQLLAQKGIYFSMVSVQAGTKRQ

For the compound `CCCC(=O)OCc1cc(OC)c2c(c1-c1c(COC(=O)CCC)cc(OC)c3c1OCO3)OCO2`, the IC50 (in the series on A549; in the series with DU-145; in the series on KB; in series [1]) was above 100 µM in each case. For the same compound, the inhibition entry with NIH3T3 [2] and with NIH3T3 [4] was “Active” throughout. Besides, the fold change (FC) turned out to be 32 in the series with KBVIN [3], 50 in the series on KBVIN [5], 4 with KBVIN [6] and 1.2 in series [7].
On to `COc1cc(COC(=O)C(C)C)c(-c2c(COC(=O)C(C)C)cc(OC)c3c2OCO3)c2c1OCO2`, for which the IC50 (in the series with A549; with DU-145; with KB; in [1]) was above 100 µM in each case. For the same compound, the inhibition entry with NIH3T3 [2] and with NIH3T3 [4] was “Active” each time. Further, the fold change (FC) in the series on KBVIN [3] came to 21; with KBVIN [5] it was 61; in the series with KBVIN [6], 7; in series [7] it was 1.2.
Regarding `COc1cc(COC(=O)c2ccccc2)c(-c2c(COC(=O)c3ccccc3)cc(OC)c3c2OCO3)c2c1OCO2`, the IC50 (with A549; with DU-145; in the series on KB; in series [1]) was above 100 µM each time. The inhibition result with NIH3T3 [2] and in the series on NIH3T3 [4] was “Active” in each case. Also, the fold change (FC) in the series with KBVIN [3] came out at 167; in the series with KBVIN [5], 101; in the series with KBVIN [6], 9; in series [7], 1.2.
Consider `COc1cc(COC(=O)CC(C)C)c(-c2c(COC(=O)CC(C)C)cc(OC)c3c2OCO3)c2c1OCO2`, for which the IC50 (in the series with A549; with DU-145; in the series with KB; in series [1]) was above 100 µM in each case. Besides, the inhibition result with NIH3T3 [2] and in the series with NIH3T3 [4] was “Active” throughout. The fold change (FC) in the series on KBVIN [3] stood at 112; with KBVIN [5] it was 79; with KBVIN [6] it was 6; in series [7], 1.2.
Take `COc1ccc(C(=O)OCc2cc(OC)c3c(c2-c2c(COC(=O)c4ccc(OC)c(OC)c4)cc(OC)c4c2OCO4)OCO3)cc1OC`: the IC50 (in the series on A549; in the series on DU-145; in the series with KB; in [1]) was above 100 µM throughout. Further, the inhibition result with NIH3T3 [2] and with NIH3T3 [4] was “Active” in each case. The fold change (FC) with KBVIN [3] worked out at 89; in the series with KBVIN [5], 202; in the series on KBVIN [6] it was 21; in series [7] it was 1.2.
In the case of `COc1cccc2c1C(=O)c1c(O)c3c(c(O)c1C2=O)C[C@@](O)(C(=O)CO)C[C@@H]3O[C@H]1C[C@H](N)[C@H](O)[C@H](C)O1` [DOXORUBICIN], the “fold change (FC)” value in series [7] is reported as 1.2.
Consider `CCC(=O)OCc1cc(OC)c2c(c1-c1c(COC(=O)CC)cc(OC)c3c1OCO3)OCO2`, for which the IC50 (with A549; in the series with DU-145; with KB; in series [1]) was above 100 µM throughout. Moreover, the inhibition result in the series with NIH3T3 [2] and in the series with NIH3T3 [4] was “Active” each time. For the same compound, the fold change (FC) with KBVIN [3] was found to be 12; with KBVIN [5] it was 31; with KBVIN [6], 4; in series [7], 1.2.
`CCC(C)C(=O)OCc1cc(OC)c2c(c1-c1c(COC(=O)C(C)CC)cc(OC)c3c1OCO3)OCO2` (racemic): the IC50 (in the series with A549; with DU-145; in the series on KB; in series [1]) was above 100 µM each time. Besides, the inhibition entry in the series with NIH3T3 [2] and with NIH3T3 [4] was “Active” in each case. Also, the fold change (FC) with KBVIN [3] was determined as 26; with KBVIN [5], 70; in the series with KBVIN [6], 21; in [7], 1.2.
For `COc1cc(COC(=O)C2CCCC2)c(-c2c(COC(=O)C3CCCC3)cc(OC)c3c2OCO3)c2c1OCO2`, the IC50 (in the series on A549; in the series on DU-145; in the series on KB; in series [1]) was above 100 µM in each case. Also, the inhibition result in the series on NIH3T3 [2] and in the series with NIH3T3 [4] was “Active” in each case. Besides, the fold change (FC) in the series with KBVIN [3] was 20; with KBVIN [5] it was 310; in the series with KBVIN [6] it was 23; in series [7], 1.2.
On to `CCCCC(=O)OCc1cc(OC)c2c(c1-c1c(COC(=O)CCCC)cc(OC)c3c1OCO3)OCO2`, for which the IC50 (with A549; in the series on DU-145; with KB; in [1]) was above 100 µM throughout. Moreover, the inhibition entry with NIH3T3 [2] and in the series on NIH3T3 [4] was “Active” each time. The fold change (FC) in the series on KBVIN [3] came out at 24; in the series on KBVIN [5] it was 161; in the series with KBVIN [6], 9; in [7], 1.2.
For `COc1ccc(C(=O)OCc2cc(OC)c3c(c2-c2c(COC(=O)c4ccc(OC)cc4)cc(OC)c4c2OCO4)OCO3)cc1`, the half-inhibitory concentration (IC50) (in the series with A549; with DU-145; in the series with KB; in [1]) was above 100 µM each time. Further, the inhibition result in the series on NIH3T3 [2] and with NIH3T3 [4] was “Active” in each case. Also, the fold change (FC) with KBVIN [3] stood at 27; in the series with KBVIN [5], 50; with KBVIN [6], 11; in series [7], 1.2.
Consider `COc1cc(COC(=O)C=C(C)C)c(-c2c(COC(=O)C=C(C)C)cc(OC)c3c2OCO3)c2c1OCO2`, for which the IC50 (in the series on A549; in the series with DU-145; with KB; in series [1]) was above 100 µM in each case. Also, the inhibition entry with NIH3T3 [2] and with NIH3T3 [4] was “Active” throughout. In addition, the fold change (FC) with KBVIN [3] is 326; in the series on KBVIN [5], 560; in the series with KBVIN [6] it was 7; in series [7], 1.2.
As for `CCCC(C)C(=O)OCc1cc(OC)c2c(c1-c1c(COC(=O)C(C)CCC)cc(OC)c3c1OCO3)OCO2` (racemic), the IC50 (in the series with A549; in the series with DU-145; in the series on KB; in [1]) was above 100 µM in each case. Further, the inhibition entry in the series on NIH3T3 [2] and in the series on NIH3T3 [4] was “Active” in each case. The fold change (FC) was 25 in the series with KBVIN [3], 53 in the series with KBVIN [5], 31 in the series on KBVIN [6] and 1.2 in series [7].
Consider `COc1c(Br)c(COC(=O)c2ccccc2)c(-c2c(COC(=O)c3ccccc3)c(Br)c(OC)c3c2OCO3)c2c1OCO2`, for which the IC50 (in the series with A549; with DU-145; in the series with KB; in [1]) was above 100 µM each time.
For the compound `COc1cc(COC(=O)C2CCCCC2)c(-c2c(COC(=O)C3CCCCC3)cc(OC)c3c2OCO3)c2c1OCO2`, the IC50 (with A549; in the series on DU-145; in the series on KB; in series [1]) was above 100 µM throughout. Further, the inhibition entry with NIH3T3 [2] and in the series with NIH3T3 [4] was “Active” in each case. The fold change (FC) in the series on KBVIN [3] amounted to 24; in the series with KBVIN [5], 239; in the series with KBVIN [6], 30; in series [7], 1.2.
On to `C/C=C/C(=O)OCc1cc(OC)c2c(c1-c1c(COC(=O)/C=C/C)cc(OC)c3c1OCO3)OCO2`, for which the IC50 (with A549; in the series with DU-145; in the series on KB; in [1]) was above 100 µM in each case. The inhibition entry in the series with NIH3T3 [2] and with NIH3T3 [4] was “Active” each time. Further, the fold change (FC) in the series on KBVIN [3] worked out at 102; in the series with KBVIN [5], 230; with KBVIN [6] it was 4; in series [7] it was 1.2.
For the compound `COc1c(Br)c(C(=O)O)c(-c2c3c(c(OC)c(Br)c2C(=O)O)OCO3)c2c1OCO2`, the IC50 (with A549; with DU-145; in the series with KB; in [1]) was above 100 µM throughout.
For `C/C=C/C=C/C(=O)OCc1cc(OC)c2c(c1-c1c(COC(=O)/C=C/C=C/C)cc(OC)c3c1OCO3)OCO2`, the concentration for half-maximal inhibition (IC50) (with A549; in the series on DU-145; in the series on KB; in [1]) was above 100 µM throughout. Besides, the inhibition entry in the series on NIH3T3 [2] and in the series with NIH3T3 [4] was “Active” in each case. In addition, the fold change (FC) came to 21 in the series with KBVIN [3], 54 with KBVIN [5], 3 with KBVIN [6] and 1.2 in series [7].
